Experimental data published in ChEMBL document CHEMBL4138260, “Novel Naphthalimide Aminothiazoles as Potential Multitargeting Antimicrobial Agents” (ACS Med Chem Lett, 2017).
In brackets after ≈: the same amount, converted by molar mass. Activity calls are given as the source filed them. No cut-off for these calls is given here.

Columns and labels:
Staphylococcus aureus [1] = assay: Antimicrobial activity against methicillin-resistant Staphylococcus aureus after 24 hrs by two fold serial dilution method; assay type: functional
Outline: (§1)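 MICs by CLSI-recommended two-fold serial broth dilution against the listed bacterial strains.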

Staphylococcus aureus [2] = assay: Antimicrobial activity against Staphylococcus aureus ATCC 25923 after 24 hrs by two fold serial dilution method; assay type: functional; outline: as §1
Staphylococcus aureus [3] = assay: Antimicrobial activity against Staphylococcus aureus ATCC 29213 after 24 hrs by two fold serial dilution method; assay type: functional; outline: as §1
Escherichia coli [4] = assay: Antimicrobial activity against Escherichia coli after 24 hrs by two fold serial dilution method; assay type: functional; outline: as §1
Escherichia coli [5] = assay: Antimicrobial activity against Escherichia coli ATCC 25922 after 24 hrs by two fold serial dilution method; assay type: functional; conditions: for MIC: ATCC 25922, 24 h; outline: as §1
Acinetobacter baumannii [6] = assay: Antimicrobial activity against Acinetobacter baumannii after 24 hrs by two fold serial dilution method; assay type: functional
Outline: (§2)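 MIC determined in vitro by two-fold serial dilution, following the procedure recommended by the Clinical and Laboratory Standards Institute (CLSI).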

Pseudomonas aeruginosa [7] = assay: Antimicrobial activity against Pseudomonas aeruginosa after 24 hrs by two fold serial dilution method; assay type: functional; outline: as §1
Pseudomonas aeruginosa [8] = assay: Antimicrobial activity against Pseudomonas aeruginosa ATCC 27853 after 24 hrs by two fold serial dilution method; assay type: functional; outline: as §1
Escherichia coli [9] = assay: Potency index, ratio of chloromycin MIC to compound MIC against Escherichia coli ATCC 25922; assay type: functional
Escherichia coli [10] = assay: Potency index, ratio of norfloxacin MIC to compound MIC against Escherichia coli ATCC 25922; assay type: functional
Staphylococcus aureus [11] = assay: Antimicrobial activity against methicillin-resistant Staphylococcus aureus measured every 24 hrs post passages for 16 days; assay type: functional, organism-based
Outline: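 Resistance-development study in MRSA, with MIC re-measured over serial passages. Norfloxacin and chloromycin were run alongside as reference drugs.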

Staphylococcus aureus [12] = assay: Bactericidal activity against methicillin-resistant Staphylococcus aureus assessed as log reduction in bacterial count at 4 times MIC measured up to 7 hrs by time kill assay; assay type: functional
Outline: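 Time-kill kinetics against MRSA with the compound at 4 × MIC. Viable bacteria were counted over time as log CFU/mL.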

[13] = Cytotoxicity against […] RAW264.7 cells assessed as cell viability at 128 ug/ml after 24 hrs by MTT assay; assay type: cell-based; conditions: read-out: Activity
Outline: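 Cytotoxicity in […] RAW 264.7 macrophages by MTT assay at concentrations up to 128 μg/mL. Read-out was percent cell viability.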

Staphylococcus aureus [14] = assay: Membrane permeabilization of methicillin-resistant Staphylococcus aureus cytoplasmic membrane at 12 times MIC after 60 mins by propidium iodide staining based fluorescence assay; assay type: functional, organism-based
Outline: (§3)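 Cytoplasmic membrane permeabilization of MRSA or E. coli with propidium iodide. Fluorescence intensity of the compound/PI-treated bacterial mixtures was followed over time up to steady state, with two control groups run in parallel.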

Escherichia coli [15] = assay: Membrane permeabilization of Escherichia coli cytoplasmic membrane at 12 times MIC after 60 mins by propidium iodide staining based fluorescence assay; assay type: functional, organism-based; outline: as §3
DNA = assay: Induction of methicillin-resistant Staphylococcus aureus DNA intercalation assessed as compound-DNA complex formation incubated for 1 hr by UV-visible absorption spectroscopy; assay type: nucleic-acid assay
Albumin = Albumin (Homo sapiens, UniProt P02768); assay: Binding affinity to human serum albumin by UV-visible absorption spectroscopy; assay type: ADME; conditions: isolated protein
Staphylococcus aureus [16] = assay: Antimicrobial activity against Staphylococcus aureus after 24 hrs by two fold serial dilution method; assay type: functional, organism-based; outline: as §2
Enterococcus faecalis = assay: Antimicrobial activity against Enterococcus faecalis after 24 hrs by two fold serial dilution method; assay type: functional, organism-based; outline: as §2
Klebsiella pneumoniae = assay: Antimicrobial activity against Klebsiella pneumoniae after 24 hrs by two fold serial dilution method; assay type: functional, organism-based; outline: as §2
Acinetobacter baumannii [17] = assay: Potency index, ratio of chloromycin MIC to compound MIC against Acinetobacter baumannii; assay type: functional

Sequence of Albumin (P02768 whole entry): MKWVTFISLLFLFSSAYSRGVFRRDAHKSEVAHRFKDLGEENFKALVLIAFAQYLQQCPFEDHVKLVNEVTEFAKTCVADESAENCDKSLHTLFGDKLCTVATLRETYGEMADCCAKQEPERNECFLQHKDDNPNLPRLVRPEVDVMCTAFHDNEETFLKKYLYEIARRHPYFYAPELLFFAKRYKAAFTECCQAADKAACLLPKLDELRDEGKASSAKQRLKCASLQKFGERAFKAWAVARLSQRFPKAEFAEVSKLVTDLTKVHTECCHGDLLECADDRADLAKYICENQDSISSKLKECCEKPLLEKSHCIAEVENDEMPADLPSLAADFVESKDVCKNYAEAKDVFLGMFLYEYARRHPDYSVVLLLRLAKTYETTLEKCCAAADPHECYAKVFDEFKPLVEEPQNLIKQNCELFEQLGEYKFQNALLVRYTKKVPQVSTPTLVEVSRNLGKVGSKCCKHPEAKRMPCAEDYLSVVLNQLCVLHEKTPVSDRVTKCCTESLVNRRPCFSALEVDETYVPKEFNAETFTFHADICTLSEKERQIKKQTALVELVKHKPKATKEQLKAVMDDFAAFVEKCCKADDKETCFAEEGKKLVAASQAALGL

SMILES	Activity (Acinetobacter baumannii [6])	Activity (Staphylococcus aureus [16])	Activity (Staphylococcus aureus [1])	Activity (Staphylococcus aureus [2])	Activity (Staphylococcus aureus [3])	Activity (Enterococcus faecalis)	Activity (Klebsiella pneumoniae)	Activity (Escherichia coli [4])	Activity (Escherichia coli [5])	Activity (Pseudomonas aeruginosa [7])	Activity (Pseudomonas aeruginosa [8])	further results
O=C1c2cccc3c(N4CCNCC4)ccc(c23)C(=O)N1Nc1nccs1	inactive	–	–	–	–	–	–	–	–	–	–	MIC (Staphylococcus aureus [1]): 4 µg/mL (≈ 10.5 µM); MIC (Staphylococcus aureus [2]; ATCC 25923, 24 h): 4 µg/mL (≈ 10.5 µM); MIC (Staphylococcus aureus [3]; ATCC 29213, 24 h): 2 µg/mL (≈ 5.27 µM); MIC (Escherichia coli [4]): 4 to 16 µg/mL (≈ 10.5 to 42.2 µM); MIC (Escherichia coli [5]): 4 to 16 µg/mL (≈ 10.5 to 42.2 µM); MIC (Pseudomonas aeruginosa [7]): 4 to 16 µg/mL (≈ 10.5 to 42.2 µM); MIC (Pseudomonas aeruginosa [8]; ATCC 27853, 24 h): 4 to 16 µg/mL (≈ 10.5 to 42.2 µM); Ratio (Escherichia coli [9]): 4; Ratio (Escherichia coli [10]): 2; Activity (Staphylococcus aureus [11]): Active; Activity (Staphylococcus aureus [12]): >3 CFU/ml; viability at 24 h, 128 ug/ml [13]: 80.1%; Activity (Staphylococcus aureus [14]): Active; Activity (Escherichia coli [15]): Active; Activity (DNA): Active; Activity (Albumin): Active
O=C1c2cccc3c(Br)ccc(c23)C(=O)N1Nc1nccs1	Active	Active	Active	Active	Active	Active	Active	Active	Active	Active	Active	–
O=C1c2cccc3c(N4CCOCC4)ccc(c23)C(=O)N1Nc1nccs1	–	–	–	–	–	–	–	–	–	–	–	MIC (Acinetobacter baumannii [6]): 8 µg/mL (≈ 21 µM); Ratio (Acinetobacter baumannii [17]): 2
CCCCCCCCCCN1CCN(c2ccc3c4c(cccc24)C(=O)N(Nc2nccs2)C3=O)CC1	inactive	inactive	inactive	inactive	inactive	inactive	inactive	inactive	inactive	inactive	inactive	–
CCCCCCCCCCCCN1CCN(c2ccc3c4c(cccc24)C(=O)N(Nc2nccs2)C3=O)CC1	inactive	inactive	inactive	inactive	inactive	inactive	inactive	inactive	inactive	inactive	inactive	–
CCCCCCCCCCCCCCCCN1CCN(c2ccc3c4c(cccc24)C(=O)N(Nc2nccs2)C3=O)CC1	inactive	inactive	inactive	inactive	inactive	inactive	inactive	inactive	inactive	inactive	inactive	–
CCn1cc(C(=O)O)c(=O)c2cc(F)c(N3CCNCC3)cc21 [NORFLOXACIN]	–	–	–	–	–	–	–	–	–	–	–	MIC (Escherichia coli [5]): 8 µg/mL (≈ 25.1 µM); MIC (Acinetobacter baumannii [6]): 8 µg/mL (≈ 25.1 µM)
